In ChEMBL document CHEMBL4261600 (Eur J Med Chem, 2018):
Blank lines part the entries; values can stand above or below the molecule they belong to. Calls of active or inactive are those of the source. No cut-off for these calls is given here.

What was measured:
[1] = Antiproliferative activity against human MEC1 cells after 72 hrs by Celltiter-Glo assay; assay type: functional; conditions: MEC1, 72 h
How it was run: (§1)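 Cells seeded at 3000/well in 96-well plates, exposed to serially diluted compound for 72 h at 37 °C, 5% CO2. Viability read by CellTiter-Glo luminescence and normalized to DMSO control. GI50 derived from curve fit, mean of three independent measurements. Culture media: DMEM/10% FBS for adherent lines; IMDM for MV4-11 and MEC-1/2; RPMI 1640 for suspension lines and CHL.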

[2] = Antiproliferative activity against Chinese hamster CHL cells after 72 hrs by Celltiter-Glo assay; conditions: Cricetulus griseus
MV4-11 [3] = assay: Antiproliferative activity against human MV4-11 cells after 72 hrs by Celltiter-Glo assay; assay type: functional; conditions: MV4-11, 72 h; how it was run: as §1
CDK9/Cyclin K = CDK9/Cyclin K (Homo sapiens, UniProt P50750); assay: Inhibition of CDK9/Cyclin K (unknown origin) using PDKtide as substrate incubated at 37 degreeC for 1 hr followed by incubation at room temperature for 5 mins by ADP-Glo reagent based luminescence assay; assay type: protein-complex assay
CDK9/Cyclin K, sequence (P50750 whole entry): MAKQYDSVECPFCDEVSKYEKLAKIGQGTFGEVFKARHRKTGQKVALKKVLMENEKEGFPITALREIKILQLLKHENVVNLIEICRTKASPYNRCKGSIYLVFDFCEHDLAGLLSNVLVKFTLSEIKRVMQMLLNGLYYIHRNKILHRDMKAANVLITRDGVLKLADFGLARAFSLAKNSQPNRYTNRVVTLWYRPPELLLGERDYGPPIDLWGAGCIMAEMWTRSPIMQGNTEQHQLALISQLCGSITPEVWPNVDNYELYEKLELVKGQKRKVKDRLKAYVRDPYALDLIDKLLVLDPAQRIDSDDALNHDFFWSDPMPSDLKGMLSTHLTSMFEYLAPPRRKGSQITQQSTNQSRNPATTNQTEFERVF
CDK9/Cyclin K, sequence (O75909 whole entry, further chain): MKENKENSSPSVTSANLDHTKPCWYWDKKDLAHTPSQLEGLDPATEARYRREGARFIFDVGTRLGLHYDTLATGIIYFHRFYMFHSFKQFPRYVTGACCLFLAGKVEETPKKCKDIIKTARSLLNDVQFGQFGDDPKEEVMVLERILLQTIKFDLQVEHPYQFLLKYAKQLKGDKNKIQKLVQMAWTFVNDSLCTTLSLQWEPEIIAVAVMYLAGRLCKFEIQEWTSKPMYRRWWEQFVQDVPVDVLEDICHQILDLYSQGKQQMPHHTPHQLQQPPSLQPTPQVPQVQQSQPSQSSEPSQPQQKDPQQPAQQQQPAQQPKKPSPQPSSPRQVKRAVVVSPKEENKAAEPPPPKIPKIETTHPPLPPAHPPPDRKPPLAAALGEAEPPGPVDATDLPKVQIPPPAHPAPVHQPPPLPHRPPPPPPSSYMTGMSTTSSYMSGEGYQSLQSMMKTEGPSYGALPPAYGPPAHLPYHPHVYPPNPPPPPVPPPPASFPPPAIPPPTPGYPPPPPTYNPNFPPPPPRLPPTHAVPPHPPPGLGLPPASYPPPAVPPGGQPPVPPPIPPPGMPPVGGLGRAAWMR

HL-60 [4] = assay: Induction of apoptosis in human HL60 cells assessed as decrease in caspase-3 level after 24 hrs by immunoblotting analysis; assay type: functional, cell-based
SK-N-BE(2)-M17 = assay: Antiproliferative activity against human BE(2)-M17 cells after 72 hrs by Celltiter-Glo assay; assay type: functional; conditions: SK-N-BE(2)-M17, 72 h; how it was run: as §1
MOLM-14 = assay: Antiproliferative activity against human MOLM14 cells after 72 hrs by Celltiter-Glo assay; assay type: functional; conditions: MOLM-14, 72 h; how it was run: as §1
Homo sapiens [5] = organism: Homo sapiens; assay: Induction of apoptosis in human MEC1 cells assessed as decrease in c-MYC level at 0.01 uM after 24 hrs by immunoblotting analysis; assay type: functional, cell-based
MOLM-13 = assay: Antiproliferative activity against human MOLM13 cells after 72 hrs by Celltiter-Glo assay; assay type: functional; conditions: MOLM-13, 72 h; how it was run: as §1
COLO 205 = assay: Antiproliferative activity against human COLO205 cells after 72 hrs by Celltiter-Glo assay; assay type: functional; conditions: COLO 205, 72 h; how it was run: as §1
A-431 = assay: Antiproliferative activity against human A431 cells after 72 hrs by Celltiter-Glo assay; assay type: functional; conditions: A-431, 72 h; how it was run: as §1
U-937 = assay: Antiproliferative activity against human U937 cells after 72 hrs by Celltiter-Glo assay; assay type: functional; conditions: U-937, 72 h; how it was run: as §1
MV4-11 [6] = assay: Induction of apoptosis in human MV4-11 cells assessed as decrease in caspase-3 level after 24 hrs by immunoblotting analysis; assay type: functional, cell-based
[7] = Antiproliferative activity against human MEC2 cells after 72 hrs by Celltiter-Glo assay; assay type: functional; conditions: MEC2, 72 h; how it was run: as §1
A-375 = assay: Antiproliferative activity against human A375 cells after 72 hrs by Celltiter-Glo assay; assay type: functional; conditions: A-375, 72 h; how it was run: as §1
Ramos = assay: Antiproliferative activity against human Ramos cells after 72 hrs by Celltiter-Glo assay; assay type: functional; how it was run: as §1
MV4-11 [8] = assay: Induction of apoptosis in human MV4-11 cells assessed as decrease in c-MYC level at 0.01 uM after 24 hrs by immunoblotting analysis; assay type: functional, cell-based
HL-60 [9] = assay: Induction of apoptosis in human HL60 cells assessed as decrease in c-MYC level at 0.01 uM after 24 hrs by immunoblotting analysis; assay type: functional, cell-based
HL-60 [10] = assay: Induction of apoptosis in human HL60 cells assessed as decrease in MCL-1 level at 0.01 uM after 24 hrs by immunoblotting analysis; assay type: functional, cell-based
MV4-11 [11] = assay: Induction of apoptosis in human MV4-11 cells assessed as decrease in MCL-1 level at 0.01 uM after 24 hrs by immunoblotting analysis; assay type: functional, cell-based
Homo sapiens [12] = organism: Homo sapiens; assay: Induction of apoptosis in human MEC1 cells assessed as decrease in caspase-3 level after 24 hrs by immunoblotting analysis; assay type: functional, cell-based
Homo sapiens [13] = organism: Homo sapiens; assay: Induction of apoptosis in human MEC1 cells assessed as decrease in MCL-1 level at 0.01 uM after 24 hrs by immunoblotting analysis; assay type: functional, cell-based
GISTT1 = assay: Antiproliferative activity against human GISTT1 cells after 72 hrs by Celltiter-Glo assay; assay type: functional; conditions: GISTT1, 72 h; how it was run: as §1
[14] = Antiproliferative activity against CHO cells after 72 hrs by Celltiter-Glo assay; assay type: cell-based, Cricetulus griseus; conditions: chinese hamster; how it was run: as §1
OCI-AML-3 = assay: Antiproliferative activity against human OCI-AML3 cells after 72 hrs by Celltiter-Glo assay; assay type: functional; conditions: OCI-AML-3, 72 h; how it was run: as §1
SKM-1 = assay: Antiproliferative activity against human SKM1 cells after 72 hrs by Celltiter-Glo assay; assay type: functional; conditions: SKM-1, 72 h; how it was run: as §1
HL-60 [15] = assay: Antiproliferative activity against human HL60 cells after 72 hrs by Celltiter-Glo assay; assay type: functional; conditions: HL-60, 72 h; how it was run: as §1

- GI50 (MV4-11 [3]): 0.497 µM
- IC50 (CDK9/Cyclin K): 0.051 µM
Structure (SMILES): CCOCCN[C@H]1CC[C@H](Nc2cc(-c3csc(NCC4CCOCC4)n3)c(Cl)cn2)CC1
- GI50 [1]: 0.634 µM
- GI50 [2]: 2.82 µM

- GI50 (MV4-11 [3]): 0.44 µM
- IC50 (CDK9/Cyclin K): > 10 µM
Structure (SMILES): COC[C@H](C)N[C@H]1CC[C@H](Nc2cc(-c3csc(NCC4CCOCC4)n3)c(Cl)cn2)CC1
- GI50 [1]: 1.3 µM
- GI50 [2]: 3.6 µM

- GI50 (MV4-11 [3]): 0.91 µM
- IC50 (CDK9/Cyclin K): 0.114 µM
Structure (SMILES): COCCN[C@H]1CC[C@H](Nc2cc(-c3csc(NCC4CCOCC4)n3)ccn2)CC1
- GI50 [1]: 2.5 µM
- GI50 [2]: 1.2 µM

- GI50 (MV4-11 [3]): 1.62 µM
- IC50 (CDK9/Cyclin K): 0.253 µM
Structure (SMILES): COCCN[C@H]1CC[C@H](Nc2cc(-c3csc(NCC4CCOCC4)n3)c(C)cn2)CC1
- GI50 [1]: 3.56 µM
- GI50 [2]: 5.01 µM

- GI50 (MV4-11 [3]): 0.57 µM
- IC50 (CDK9/Cyclin K): 0.028 µM
Structure (SMILES): COCCN[C@H]1CC[C@H](Nc2cc(-c3csc(OCC4CCOCC4)n3)c(Cl)cn2)CC1
- GI50 [1]: 1.4 µM
- GI50 [2]: 3.3 µM

- GI50 (MV4-11 [3]): > 10 µM
- IC50 (CDK9/Cyclin K): 0.107 µM
Structure (SMILES): COCCN[C@H]1CC[C@H](Nc2cc(-c3csc(NCC4CCC4)n3)c(Cl)cn2)CC1
- GI50 [1]: 2.26 µM
- GI50 [2]: 1.29 µM

Further lines, the molecule ahead of its results:

Structure (SMILES): N[C@H]1CC[C@H](Nc2cc(-c3csc(NCC4CCOCC4)n3)c(Cl)cn2)CC1
- GI50 [1]: 0.27 µM
- GI50 [2]: 3.5 µM
- GI50 (MV4-11 [3]): 0.14 µM
- IC50 (CDK9/Cyclin K): 0.022 µM

Structure (SMILES): COCCN[C@H]1CC[C@H](Nc2cc(-c3csc(NCc4ccccc4)n3)c(Cl)cn2)CC1
- GI50 [1]: 0.47 µM
- GI50 [2]: 1 µM
- GI50 (MV4-11 [3]): 0.33 µM
- IC50 (CDK9/Cyclin K): 0.014 µM

Structure (SMILES): COCC(=O)N[C@H]1CC[C@H](Nc2cc(-c3csc(NCC4CCOCC4)n3)c(Cl)cn2)CC1
- GI50 [1]: > 10 µM
- GI50 [2]: > 10 µM
- GI50 (MV4-11 [3]): > 10 µM
- IC50 (CDK9/Cyclin K): 1.89 µM

Structure (SMILES): CNc1nc(-c2cc(N[C@H]3CC[C@H](NCCOC)CC3)ncc2Cl)cs1
- GI50 [1]: 1.4 µM
- GI50 [2]: 1.9 µM
- GI50 (MV4-11 [3]): 0.53 µM
- IC50 (CDK9/Cyclin K): 0.101 µM

Structure (SMILES): CCc1cnn2c(NCc3ccc[n+]([O-])c3)cc(N3CCCC[C@H]3CCO)nc12 [DINACICLIB]
- Activity (HL-60 [4]): Dose-dependent effect
- GI50 (SK-N-BE(2)-M17): 0.021 µM
- GI50 (MOLM-14): 0.0045 µM
- Activity (Homo sapiens [5]): Active
- GI50 (MOLM-13): 0.0033 µM
- GI50 (COLO 205): 0.0068 µM
- GI50 (A-431): 0.011 µM
- GI50 (U-937): 0.01 µM
- GI50 [1]: 0.0036 µM
- Activity (MV4-11 [6]): Dose-dependent effect
- GI50 [7]: 0.011 µM
- GI50 (A-375): 0.011 µM
- GI50 (Ramos): 0.0086 µM
- Activity (MV4-11 [8]): Active
- Activity (HL-60 [9]): Active
- Activity (HL-60 [10]): Active
- Activity (MV4-11 [11]): Active
- Activity (Homo sapiens [12]): Dose-dependent effect
- Activity (Homo sapiens [13]): Active
- GI50 (GISTT1): 0.0088 µM
- GI50 at 72 h [14]: 0.16 µM
- GI50 (OCI-AML-3): 0.013 µM
- GI50 (SKM-1): 0.011 µM
- GI50 (HL-60 [15]): 0.008 µM

Structure (SMILES): N[C@H]1CC[C@H](CNc2cc(-c3csc(NCC4CCOCC4)n3)c(Cl)cn2)CC1
- GI50 [1]: > 10 µM
- GI50 [2]: 3.9 µM
- GI50 (MV4-11 [3]): 1.9 µM
- IC50 (CDK9/Cyclin K): 0.084 µM

Structure (SMILES): COCCN[C@H]1CC[C@H](Nc2cc(-c3csc(NCc4ccc(F)cc4)n3)c(Cl)cn2)CC1
- GI50 [1]: 0.45 µM
- GI50 [2]: 1.1 µM
- GI50 (MV4-11 [3]): 0.88 µM
- IC50 (CDK9/Cyclin K): 0.002 µM

Structure (SMILES): Fc1cc(-c2csc(NCC3CCOCC3)n2)c(Cl)cn1
- GI50 [1]: > 10 µM
- GI50 [2]: > 10 µM
- GI50 (MV4-11 [3]): > 10 µM
- IC50 (CDK9/Cyclin K): 0.557 µM

Structure (SMILES): COCCN[C@H]1CC[C@H](Nc2cc(-c3csc(NCC(F)(F)F)n3)c(Cl)cn2)CC1
- GI50 [1]: 1.1 µM
- GI50 [2]: 0.877 µM
- GI50 (MV4-11 [3]): 0.752 µM
- IC50 (CDK9/Cyclin K): 0.017 µM

Structure (SMILES): CC(C)(C)OC(=O)Nc1nc(-c2cc(F)ncc2Cl)cs1
- GI50 [1]: > 10 µM
- GI50 [2]: > 10 µM
- GI50 (MV4-11 [3]): > 10 µM
- IC50 (CDK9/Cyclin K): > 10 µM

Structure (SMILES): COCCN[C@H]1CC[C@H](Oc2cc(-c3csc(NCC4CCOCC4)n3)c(Cl)cn2)CC1
- GI50 [1]: > 10 µM
- GI50 [2]: > 10 µM
- GI50 (MV4-11 [3]): 7.7 µM
- IC50 (CDK9/Cyclin K): 1.67 µM
